From PubChem
Rows were chosen to be rich in hits. Some 3.8% of all compounds tested hit in one or more screens of this group.
Beta cell apopt: blocks beta cell apoptosis | INS-1E cytokine-induced death, ATP luminescence, 48 h; percent of positive-control rescue, neutral wells zero | protection from apoptosis, % (test concentration not listed) | 300,000 compounds, 0.8% hits;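 active means Every replicate reaches about 75%, or at least half do and their mean reaches it too, limit read from the data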;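 further: higher means more ATP so stronger rescue from cytokine killing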
MC4R antagonist: antagonists of human melanocortin 4 receptor (MC4R); P32245; MC4R-expressing cells, MTII-stimulated cAMP, LANCE TR-FRET; inhibition, % at 6.5 µM; 360,000 compounds, 0.48% hits;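 active means inhibition above its plate's cutoff, the mean of tested wells on that plate plus 3 SD, cut at about 29% in these data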
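Assay system: U2OS-MC4R stable cell line; Also added: Melanotan II; Technique: Eu-cAMP/anti-cAMP TR-FRET, emission 671 nm; Times: 30-min compound, 1-h challenge, 1-h detection, room temperature.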
TMEM16A act: mouse TMEM16A channel activation, primary screen. B-score at 10 µM. HEK293 TMEM16A/YFP-H148Q/I152L, iodide quench fluorescence; stronger effect = lower value. 340,000 compounds, 0.3% hits. Q8BHY3;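 active means fluorescence-ratio B-score plate-corrected deviation score at least 3 library SD below zero, with starting fluorescence score within 5 deviations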;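 further: channel opened by trigger with iodide after compound preincubation; score built on the fluorescence ratio of max minus min over baseline; more negative score means more quench and so TMEM16A activation or potentiation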
ANO1 block: mouse TMEM16A channel inhibition, primary screen. HEK293 TMEM16A/YFP iodide influx fluorescence, ionomycin. normalized B-score (activity score, 25-100; higher = stronger inhibition) at 10 µM. 310,000 compounds, 1.2% hits. AID 588511;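 active means ratio plate-corrected score three or more library SD toward inhibition, starting fluorescence score within five deviations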;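 further: score derived from kinetic fluorescence span divided by baseline fluorescence per well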
MC4R ag barr: activates human MC4R beta-arrestin recruitment; P32245; U2OS MC4R beta-arrestin complementation, luminescence; percent of melanotan II response, DMSO zero; activation, % at 8.9 µM; 360,000 compounds, 0.98% hits;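 active means activation above a per-plate cutoff, the mean activation of sample wells on that plate plus 3 SD, cut at about 8% in these data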
CSC inhib: cancer stem cell inhibition | cancer stem cell-like cells viability, luminescence | inhibition, % at 7.5 µM | 300,000 compounds, 1.1% hits; in the data active means inhibition above about 75%; tested in HMLE shEcad cells
MC4R barr conf: human MC4R beta-arrestin agonism confirmation | shares compounds with MC4R ag barr | U2OS MC4R beta-arrestin recruitment, luminescence; scaled DMSO 0%, Melanotan II 100% | activation, % at 8.9 µM | 2,400 compounds, 31% hits | AID 602192;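 active means mean activation across replicates above the hit cutoff set in the earlier primary screen, cut at about 8% in these data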
MOR DOR agonist: OPRM1-OPRD1 heterodimer agonism counter-screen; shares compounds with MC4R ag barr; U2OS PathHunter beta-arrestin, beta-gal luminescence; percent of deltorphin B response, DMSO zero; activation, % at 9.2 µM; 2,400 compounds, 5.8% hits;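 active means mean activation across replicates exceeds the hit threshold derived in the earlier primary screen, cut at about 18% in these data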
Target sequence (P35372 whole entry, looked up): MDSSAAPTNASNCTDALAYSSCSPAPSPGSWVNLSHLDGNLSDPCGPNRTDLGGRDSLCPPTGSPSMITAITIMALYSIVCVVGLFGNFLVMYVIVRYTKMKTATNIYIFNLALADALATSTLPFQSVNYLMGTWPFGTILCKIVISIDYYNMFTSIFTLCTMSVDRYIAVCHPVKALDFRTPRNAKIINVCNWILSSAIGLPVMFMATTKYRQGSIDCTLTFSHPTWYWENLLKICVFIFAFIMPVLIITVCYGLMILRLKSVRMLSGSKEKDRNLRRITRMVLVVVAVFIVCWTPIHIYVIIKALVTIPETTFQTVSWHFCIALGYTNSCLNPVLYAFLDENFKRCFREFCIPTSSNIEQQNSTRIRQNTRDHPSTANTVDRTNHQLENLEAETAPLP
Target sequence (P41143 whole entry, looked up): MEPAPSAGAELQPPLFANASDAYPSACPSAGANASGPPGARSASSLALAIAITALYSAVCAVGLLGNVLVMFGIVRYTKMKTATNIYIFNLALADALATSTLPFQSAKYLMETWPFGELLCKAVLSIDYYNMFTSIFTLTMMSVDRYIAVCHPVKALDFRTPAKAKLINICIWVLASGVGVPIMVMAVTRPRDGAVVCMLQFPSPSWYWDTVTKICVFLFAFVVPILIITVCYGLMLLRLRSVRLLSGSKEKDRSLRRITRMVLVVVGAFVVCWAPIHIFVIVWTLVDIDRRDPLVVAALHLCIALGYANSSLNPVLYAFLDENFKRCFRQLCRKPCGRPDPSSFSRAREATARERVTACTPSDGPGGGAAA
Of the large screens only hits and unclear results are named; the others gave an inactive call (follow-up assays come after a bar, where shown).

CC(C)c1ccc(NC(=O)COC(=O)/C=C/c2cccc(Br)c2)cc1	MC4R ag barr 11 (no result: CSC inhib) | MC4R barr conf inactive | MOR DOR agonist inactive
Cc1ccc(NC(=O)c2ncn(CCCN3CCN(Cc4cccc5ccccc45)CC3)n2)cc1C	MC4R ag barr 16 (no result: Beta cell apopt, TMEM16A act, ANO1 block, CSC inhib) | MC4R barr conf 26 | MOR DOR agonist inactive
COc1ccc(CN(C)C(=O)c2cc(S(=O)(=O)Nc3ccccc3F)ccc2C)c(OC)c1	MC4R ag barr 12 (no result: Beta cell apopt) | MC4R barr conf inactive | MOR DOR agonist inactive
COc1ccc(N2CCN(c3nccs3)CC2)cc1	none
COc1ccc(CN2C(=O)C(CC(=O)NC3CCCCC3)CC(C(=O)N(C)C)=C2C)cc1 (centres undefined)	none (no result: Beta cell apopt, TMEM16A act, ANO1 block, CSC inhib)
COc1ccc(CSc2nc3ccccc3c(=O)[nH]2)cc1F	none
O=c1[nH]nc(Sc2ccccc2)c(=S)[nH]1	none (no result: Beta cell apopt, TMEM16A act, ANO1 block, CSC inhib)
O=C(CNC(=S)NC(=O)c1cccc([N+](=O)[O-])c1)c1ccccc1	MC4R ag barr 11.0 | MC4R barr conf inactive | MOR DOR agonist inactive
O=C(CN1c2ccccc2Sc2ccccc21)NNC(=O)Nc1ccc(Cl)cc1	none (no result: Beta cell apopt, CSC inhib)
O=C(NCC(c1ccco1)N1CCCC1)c1cn(-c2ccccc2)nc1-c1ccc(F)cc1 (centres undefined)	none (no result: Beta cell apopt, ANO1 block, CSC inhib)
CC1CCN(Cc2c(C(=O)O)nnn2-c2nonc2N)CC1	none
Cc1ccccc1OCC(=O)N/N=C/C=C/c1ccccc1	MC4R ag barr 10 | MC4R barr conf inactive | MOR DOR agonist inactive
CC1CCN(S(=O)(=O)c2ccc3[nH]c(=O)[nH]c3c2)CC1	none (no result: CSC inhib)
CC(=C/c1ccco1)/C=N/NC(=O)CSc1nnc(SCc2ccc(C)cc2)s1	MC4R ag barr 20 | MC4R barr conf inactive | MOR DOR agonist inactive
COc1ccc(-c2cnc3c(NC(C)=O)cc(-c4ccc(S(C)(=O)=O)cc4)cn23)cc1OC	MC4R ag barr 11 (no result: Beta cell apopt, TMEM16A act, ANO1 block, CSC inhib) | MC4R barr conf 9.8 | MOR DOR agonist inactive
COc1ccc(C)cc1NCc1cc(=O)oc2cc(-c3ccccc3)c(O)cc12	MC4R ag barr 13 | MC4R barr conf inactive | MOR DOR agonist inactive
CC(C)(C)NC(=O)NC(=O)COC(=O)CNS(=O)(=O)/C=C/c1ccccc1	none
Cn1cc(/C=C2\SC(=O)N(c3ccccc3)C2=O)c2ccccc21	MC4R ag barr 15 | MC4R barr conf inactive | MOR DOR agonist inactive
Cc1ccc(-c2csc(NC(=O)CSc3nnc4c(n3)[nH]c3ccccc34)n2)cc1	MC4R ag barr 16 | MC4R barr conf inactive | MOR DOR agonist inactive
CCOCc1c(C(=O)OCC(=O)NCc2ccc(F)cc2)oc2ccccc12	MC4R ag barr 13.9 (no result: Beta cell apopt, ANO1 block, CSC inhib) | MC4R barr conf inactive | MOR DOR agonist inactive
C/C(=N\Nc1nc2ccccc2[nH]1)c1ccc2c(c1)OCO2	MC4R ag barr 15 (no result: CSC inhib) | MC4R barr conf inactive | MOR DOR agonist inactive
COc1cc(OC)cc(-c2sc3ccc(OC)cc3c2C#CC2(N)CCCCC2)c1	MC4R ag barr 21, CSC inhib 104 (no result: ANO1 block) | MC4R barr conf 14 | MOR DOR agonist inactive
CCOc1ccc(N2C(=O)/C(=C/c3cccs3)N(C)C2=S)cc1	MC4R ag barr 26 | MC4R barr conf 12 | MOR DOR agonist inactive
CC(=O)Nc1cc(-c2ccncc2)cn2c(-c3ccccc3)cnc12	none (no result: Beta cell apopt, TMEM16A act, ANO1 block, CSC inhib)
C=CCc1cccc(/C=N/NC(=O)CNc2cccc3ccccc23)c1O	none (no result: Beta cell apopt)
COc1ccc(C(=O)C2CCCN(C(=O)c3cc(C4CC4)[nH]n3)C2)c(C)c1 (centres undefined)	none
O=C(CN1C(=O)NC2(CCOc3ccccc32)C1=O)c1ccc(Br)cc1 (centres undefined)	none
COc1ccc(C(C)(O)c2nc(-c3ccc(S(C)(=O)=O)cc3)cs2)cc1 (centres undefined)	none (no result: Beta cell apopt, TMEM16A act, ANO1 block, CSC inhib)
CCCOc1ccc2c(c1)C(=NN=C(N)N)c1cc(OCCC)ccc1-2	MC4R ag barr 14, CSC inhib 112 | MC4R barr conf 11 | MOR DOR agonist inactive
O=S(=O)(NCC1CCCO1)c1ccc(S(=O)(=O)N(Cc2ccc(F)cc2)C2CCCCC2)cc1 (centres undefined)	MC4R ag barr 10 | MC4R barr conf inactive | MOR DOR agonist inactive
Cc1ccc(C)c(Cn2nnc3c(=O)[nH]c(C4CCN(C(=O)c5ccco5)CC4)nc32)c1	none
CCc1nnc(N/N=C/c2ccc(N3CCC(C)CC3)c([N+](=O)[O-])c2)n1N	none
COc1cccc(/C=C2\SC(=S)N(CCCC(=O)Nc3ccc(C(=O)O)cc3)C2=O)c1	none
O=C(CSc1nc(O)cc(=O)n1-c1ccc(Cl)c(Cl)c1)Nc1ccc(Cl)cc1Cl	none (no result: Beta cell apopt)
Cc1ccc(OC(=O)c2cccc([N+](=O)[O-])c2)c(-n2nc3ccccc3n2)c1	MC4R ag barr 14 | MC4R barr conf inactive | MOR DOR agonist inactive
O=C(Nc1ccc2c(c1)Cc1ccccc1-2)c1cc2ccccc2o1	MC4R ag barr 13 | MC4R barr conf inactive | MOR DOR agonist inactive
CCOC(=O)c1cc(NC(=O)c2ccc(C)cc2)c(=O)oc1-c1ccccc1	MC4R ag barr 11 | MC4R barr conf inactive | MOR DOR agonist inactive
Cc1occc1C(=O)NNC(=O)Nc1ccc(F)cc1F	none
CC(C)(C)OC(=O)[C@H](Cc1ccccc1)NC(=O)c1ncn2c1c(=O)[nH]c1ccc(Br)cc12	none (no result: Beta cell apopt, TMEM16A act, ANO1 block, CSC inhib)
O=C(NCCCCCCNC(=O)OCc1ccccc1)OCc1ccccc1	none (no result: Beta cell apopt, ANO1 block, CSC inhib)
CCOCCCn1c(=S)[nH]c2cc(C(=O)NC3CCCC(C)C3C)ccc2c1=O (centres undefined)	none
CC(=O)Nc1ccc(-n2c(=O)c3ccccc3c3ccccc3c2=O)cc1	none
Nc1c(C(=O)Nc2cccc(F)c2)nnn1-c1ccc2c(c1)OCCO2	MC4R ag barr 11 | MC4R barr conf inactive | MOR DOR agonist inactive
COc1ccc(O)c(-c2cc(C(F)(F)C(F)F)nc(-c3ccccc3)n2)c1	MC4R ag barr 14 | MC4R barr conf 17 | MOR DOR agonist inactive
COc1cccc(-c2cc(NC(C)=O)c3ncc(-c4ccc(OC)c(OC)c4)n3c2)c1	MC4R ag barr 17 (no result: Beta cell apopt, TMEM16A act, ANO1 block, CSC inhib) | MC4R barr conf 11 | MOR DOR agonist inactive
O=C(COC(=O)c1ccccc1O)Nc1cccc2ccccc12	MC4R ag barr 12 (no result: ANO1 block, CSC inhib) | MC4R barr conf inactive | MOR DOR agonist inactive
CC(SCc1ccccc1)C(=O)Nc1ccccc1F (centres undefined)	none (no result: MC4R antagonist, MC4R ag barr)
O=C(Nc1ccc2c(c1)OCO2)c1cc2n(n1)C(C(F)(F)F)CC(c1ccccc1)N2 (centres undefined)	MC4R ag barr 15.3 | MC4R barr conf inactive | MOR DOR agonist inactive
Cc1occc1-c1nnc(SCC(=O)Nc2nc(-c3ccccc3)cs2)o1	MC4R ag barr 24 | MC4R barr conf inactive | MOR DOR agonist inactive
C(=N\N(Cc1ccccc1)c1ccccc1)/c1cccnc1	none
